Screens from PubChem BioAssay.
The full list was thinned out, with hits kept by preference.
VLA-4 inh – inhibition in a human VLA-4 binding assay; P13612; VLA-4 expressing cells, ligand binding flow cytometry; inhibition, % (about 7 µM as worked out from the volumes in the protocol); 0.2% of 330,000 active; AID 2557; in the data active = inhibition above about 50%
CHOP inh – CHOP inhibition in unfolded protein response | CHO-K1 CHOP-promoter luciferase, tunicamycin-induced, 15-18 h | inhibition, % at 10 µM | 3.8% of 220,000 active;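 active = compounds that reduced the stress-induced luciferase reporter signal by more than about 70% of percent inhibition, limit read from the data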;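 note: 0% = tunicamycin plus vehicle and 100% = wells without tunicamycin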
CHOP UPR activ – apoptotic UPR (CHOP) activation | 0.34% of 330,000 active | CHO-CHOP luciferase reporter, luminescence; percent of tunicamycin response over DMSO baseline | AID 449763 | activation, % at 10 µM;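 active = at 10 µM dose, activation of 40% or more, normalized to positive control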;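 note: 100% = tunicamycin at 10 µg/mL and 0% = DMSO alone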
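Assay system: CHO-CHOP cells, stable luciferase reporter of PERK-eIF2a-CHOP signalling / Buffer or medium: F12 plus 10% serum / Compound dosing: one dose, 10 µM in 0.5% DMSO / Times: 6 h compound treatment, 37 °C / Technique: luciferase luminescence / Read-out: % reporter activation, DMSO baseline versus tunicamycin full activation / Benchmarks: tunicamycin and DMSO controls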
UPR XBP1 act – activators of adaptive arm of unfolded protein response (XBP1). CHO-XBP1 luciferase reporter, IRE1-XBP1 UPR activation, luminescence; percent of tunicamycin response, DMSO as zero. activation, % at 20 µM. 0.33% of 330,000 active;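 active = versus positive control, 20 µM dose yields 30% or more activation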;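 note: 100% = tunicamycin at 10 µg/mL and 0% = DMSO only wells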
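Assay system: CHO-XBP1 luciferase reporter cells; Schedule: 6 h treatment, 37 °C; Detection: glow luminescence from Steady-Glo reagent; Benchmarks: high control tunicamycin 10 µg/mL final, low control DMSO vehicle only.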
B2AR ag – human beta-2 adrenergic receptor agonism by FAP; Am2.2-beta2AR cells, FAP receptor internalization, flow cytometry; 0.43% of 340,000 active; response, % (concentration not given with the values); AID 504454;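 active = response above a set limit, near 3 SD of response in nonfluorescent compounds, cut at about 42% in these data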
Target sequence (P07550 whole entry, looked up): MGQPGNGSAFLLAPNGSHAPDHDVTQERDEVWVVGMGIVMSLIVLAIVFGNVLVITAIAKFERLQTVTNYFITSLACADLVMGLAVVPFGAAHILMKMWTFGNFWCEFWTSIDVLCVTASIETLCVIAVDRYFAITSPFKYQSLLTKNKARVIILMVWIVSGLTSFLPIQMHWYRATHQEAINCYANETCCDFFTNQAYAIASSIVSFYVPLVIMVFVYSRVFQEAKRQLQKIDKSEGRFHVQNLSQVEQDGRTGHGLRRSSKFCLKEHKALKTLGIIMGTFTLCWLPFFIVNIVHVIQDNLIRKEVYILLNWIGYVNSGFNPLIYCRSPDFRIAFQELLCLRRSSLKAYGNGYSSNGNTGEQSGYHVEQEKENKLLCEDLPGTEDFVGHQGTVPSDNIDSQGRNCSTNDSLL
Numbers without * were called inactive; nt = no result given.

SMILES	VLA-4 inh	CHOP inh	CHOP UPR activ	UPR XBP1 act	B2AR ag
Cc1cc([N+](=O)[O-])nn1CCCC(=O)Nc1ccc2c(c1)OCO2	8	nt	2	0	-7
COc1cc(/C=N/NC(=O)c2ccc(COc3ccccc3Cl)o2)cc(Br)c1O	14	29	0	2	4
N#C/C(=C/c1cccc([N+](=O)[O-])c1)C(=O)Nc1ccccc1O	5	4	-1	2	57*
Cc1ccccc1-c1noc(-c2ccccc2F)n1	-11	78*	1	4	2
Cn1c(SCc2ccc(Cl)cc2)nnc1C1CC1	-2	39	0	-2	-9
CC(C)c1nc(N2CCN(C(=O)c3ccco3)CC2)c2c3c(sc2n1)CCCC3	-12	74*	4	-4	4
CCOC(=O)C1CCN(S(=O)(=O)c2c(Cl)ccc3nonc23)CC1	8	nt	16	-7	79*
Nc1ccc(N=Nc2ccccc2)c2ccccc12	0	-5	0	0	-13
O=C(CCN1C(=O)C2C3C=CC(C3)C2C1=O)Nc1ccc(F)cc1 (stereo unspecified)	-9	86*	-5	-1	-2
O=C(c1cnn2c(C(F)(F)F)cc(-c3ccccc3)nc12)N1CCCCC1c1cccnc1 (stereo unspecified)	-10	32	1	3	2
O=C(Nc1ccncc1)c1cn(-c2ccccc2)nc1-c1cccs1	4	27	7	3	-14
N#Cc1c(NC(=O)CSc2ncn[nH]2)sc2c1CCCC2	9	78*	-6	-2	-8
CCOc1ccc(OCCC(=O)OC(C)C(=O)Nc2ccc(C(C)=O)cc2)cc1 (stereo unspecified)	-10	nt	0	-6	1
CCCn1c(CN(Cc2ccccc2)Cc2ccccc2)nc2c1c(=O)n(C)c(=O)n2C	2	92*	1	-1	5
Cn1c(SCC(=O)N/N=C/C=C/c2ccccc2[N+](=O)[O-])nc2ccccc21	19	65	1	-2	-6
O=C(CN1C(=O)/C(=C\c2cccc(Cl)c2)Oc2ccccc21)N1CCN(c2ccccn2)CC1	11	100*	5	29	nt
CCOC(=O)Cn1c2ccc(OC)cc2c2nc3ccccc3nc21	-2	35	-1	1	-10
CCc1c(C)sc(NC(=O)C2CC2)c1C(=O)OC(C)C	4	81*	0	-4	-4
CC/C(=N/NC(=O)CNc1ccc(Cl)cc1C)c1ccccc1	-3	70*	-1	-1	3
O=C(c1ccc2oc(CCCc3ccccc3)nc2c1)N1CCCC1	-3	nt	4	0	-5
Cc1cc(C)cc(OCC(=O)N2N=C(c3cccnc3)CC2(O)C(F)(F)F)c1 (stereo unspecified)	11	7	-1	-1	-11
C(=N\N1CCN(C2c3ccccc3-c3ccccc32)CC1)/c1ccncc1	9	83*	-2	-3	1
COc1ccc(-c2cnnc(N/N=C/c3ccc(O)cc3)n2)cc1	10	81*	5	10	-4
CC(C)COc1ccc(-c2nnc(-c3ccco3)o2)cc1	6	78*	-1	-2	-5
Cc1cc(-c2nnc(SCC(=O)Nc3ccccc3F)n2N)n[nH]1	-2	nt	0	-3	1
SMILES	VLA-4 inh	CHOP inh	CHOP UPR activ	UPR XBP1 act	B2AR ag
CCc1ccc(OCCSc2nc3ccccc3n2CC(=O)O)cc1	0	nt	2	-5	2
CCOC(=O)c1sc(Nc2ccc(C)cc2C)nc1C	7	93*	2	2	32
CN1C(=O)CSC1=NC12CC3CC(CC(C3)C1)C2	10	73*	0	-4	-18
CC1CCCN(c2nc(NCc3ccco3)nc(N)c2[N+](=O)[O-])C1 (stereo unspecified)	25	30	-1	1	-6
CCOC(=O)c1ccc(NC(=O)c2cccc(S(=O)(=O)N3c4ccccc4CC3C)c2)s1 (stereo unspecified)	13	71*	13	10	12
CC(C/C=N/NC(=O)COc1cc(Cl)ccc1Cl)c1ccccc1 (stereo unspecified)	0	79*	1	-2	1
N#CCCN(CCC#N)C(=O)C1c2ccccc2Oc2ccccc21	3	nt	0	-3	-25
Cc1ccc(C2CC(c3ccc(Cl)cc3)=NNC2=O)cc1 (stereo unspecified)	-4	56	-2	0	-3
O=C(Cc1cccc2ccccc12)N/N=C/c1ccc(F)cc1	11	74*	0	-4	-3
CCOc1ccc(Nc2oc(-c3ccc(Cl)cc3)nc2C#N)cc1	23	75*	5	4	-6
O=c1c2ccc(Cl)cc2[nH]c(=S)n1CCC1=CCCCC1	15	84*	3	1	-8
CN(CCOc1ccccc1)C(=O)c1ccc(F)c(S(=O)(=O)N2CCOCC2)c1	16	nt	1	1	4
CCN=C1SC(CC(=O)Nc2sc3c(c2C#N)CCCC3)C(=O)N1CC (stereo unspecified)	-6	92*	0	4	-5
NC(=O)NC(=O)COC(=O)/C=C/c1cccc(Br)c1	12	25	0	-1	6
O=C(CN1C(=O)/C(=C/c2ccccc2F)Oc2ccccc21)N1CCN(c2ccccn2)CC1	5	86*	4	3	5
COc1ccc(CNC(=O)c2nc(S(=O)(=O)Cc3ccccc3)ncc2Cl)cc1	15	nt	164*	-8	28
O=C(COc1ccccc1Br)Nc1ccc2c(c1)OCCCO2	10	nt	5	3	-1
c1ccc(CCNc2ccnc3cc4ccccc4cc23)cc1	nt	39	nt	nt	81*
Cc1ccc2[nH]c3c(N4CCc5ccccc5C4)ncnc3c2c1	-15	74*	10	6	7
Cc1cc(NS(=O)(=O)c2cn(C)nc2C)no1	10	nt	1	-3	-2
CC(C)(OC(=O)c1ccc(F)cc1)c1cc2ccccc2c(=O)o1	-2	nt	1	-2	-8
Cc1[nH]c(C)c(S(=O)(=O)Nc2ccc(OC(F)(F)F)cc2)c1C(=O)N1CCCCC1	1	nt	3	7	9
O=C(N/N=C/c1ccc2c(c1)OCO2)c1sc2cc(Cl)ccc2c1Cl	7	25	1	-1	-5
CCN(CC(=O)Nc1c(F)cccc1F)C(=O)c1cc(C)nc2ccccc12	0	nt	0	-4	-3
CC(C)(NO)/C(=N\O)c1ccccc1	1	72*	-4	-1	-2
COCCNC(=O)c1cccc(Nc2nc(-c3ccccc3)c3cc(Cl)ccc3n2)c1	38	82*	1	12	8
CCOC(=O)C1CCN(c2nc(C)nc3c2oc2ccccc23)CC1	1	75*	-1	-1	6
